Results on 22 compounds are retold here after ChEMBL document CHEMBL3751738, “Structure-based design and biological evaluation of novel 2-(indol-2-yl) thiazole derivatives as xanthine oxidase inhibitors” (Bioorg Med Chem Lett, 2016).

A word on the half-life: it is the time needed for the level to fall by half in the phase considered. Lower therefore signals fast loss. As a reminder, the IC50 is the point on the concentration scale where inhibition reaches its midpoint. Broadly, the inhibition in vivo is the change of the read-out against control, counted positive when it falls. A lower inhibition in vivo goes with a response near the control. As usually defined, the Cmax is the highest concentration seen after dosing. As usually defined, the AUC(0-t) is the area under the concentration-time curve up to a stated or last time point. Higher therefore signals more exposure. For orientation: Tmax means the time from dosing to the highest level. What is called AUC(0-inf) is total exposure, with the tail of the curve extrapolated.

The structures appear in SMILES notation.

Series [1] in a line: Half life in rat liver microsomes. In kind it is ADME.
The nature of series [2]: Inhibition of butter milk xanthine oxidase (unknown origin) assessed as initial velocity of uric acid formation pre-incubated for 3 mins by spectrophotometry analysis. The procedure, abridged:
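Buttermilk xanthine oxidase diluted to 0.05 U/mL in 50 mM phosphate buffer. Compounds at several concentrations were added in phosphate buffer containing 10% DMSO and pre-incubated 3 min at room temperature. The reaction was started with xanthine solution (200 µM as added). Uric acid formation was read at 293 nm, with the linear rate over 5 min taken as initial velocity. % inhibition was calculated against the no-inhibitor rate, and IC50 derived.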

The test system of the next series is Rattus norvegicus. As to the kind of experiment: Inhibition of oxonic acid-induced high uric acid level in Sprague-Dawley rat plasma at 10 mg/kg, po after 1 hr. In kind it is functional. The method, boiled down:
(§1)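 Hyperuricemia was induced in male SD rats (about 200 g) with potassium oxonate 300 mg/kg i.p., suspended in 0.8% carboxymethylcellulose. One hour later compounds were dosed orally in PEG400:ethanol (2:1), and blood was taken 1 h post-dose for plasma uric acid. Inhibition was scaled with the normal group as 100% and the oxonate control as 0%. Statistics used ANOVA with Dunnett's post-test.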

Series [3] in a line: Cmax in Sprague-Dawley rat at 10 mg/kg, po. In kind it is ADME, organism-based. Also on record: dose 10 mg/kg, route oral. Conditions: in vivo. The method, boiled down: (§2)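 Single oral dose of 10 mg/kg given to SD rats. Plasma Cmax, Tmax, AUC0–last, AUC0–infinity and t1/2 were determined, n = 3.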
A short description of series [4]: Plasma concentration in Sprague-Dawley rat at 10 mg/kg, po after 1 hr. In kind it is ADME, organism-based. The procedure, abridged:
as §1

The nature of series [5]: Half life in Sprague-Dawley rat at 10 mg/kg, po. In kind it is ADME, organism-based. Conditions: in vivo. The method, boiled down:
as §2

Series [6] in a line: AUC (0 to last) in Sprague-Dawley rat at 10 mg/kg, po. Also on record: dose 10 mg/kg, route oral, time 0 - last. In kind it is ADME, organism-based. Conditions: in vivo. The procedure, abridged:
as §2

Series [7] in a line: Tmax in Sprague-Dawley rat at 10 mg/kg, po. In kind it is ADME, organism-based. Conditions: in vivo. The method, boiled down:
as §2

Series [8] is described as follows: AUC (0 to infinity) in Sprague-Dawley rat at 10 mg/kg, po. Also on record: dose 10 mg/kg, route oral, time infinity. In kind it is ADME, organism-based. Conditions: in vivo. The method, boiled down:
as §2

With `Cc1nc(-c2cc3cc(NCc4ccccc4)cc(C#N)c3[nH]2)sc1C(=O)O`, the half-life in [1] amounted to 1.5 h. In addition, the half-maximal inhibitory concentration (IC50) in series [2] stood at 9.3 nM.

Consider `COc1ccc2cc(-c3nc(C)c(C(=O)O)s3)[nH]c2c1`, for which, in [2], the half-maximal inhibitory concentration (IC50) was determined as 2200 nM.

On to `Cc1nc(-c2cc3cc(Oc4ccccc4)cc([N+](=O)[O-])c3[nH]2)sc1C(=O)O`, for which the half-life in [1] is 4.03 h. This compound yielded an inhibition in vivo at 10 mg/kg in the series with Rattus norvegicus of 7.1%. The compound further gave a Cmax in series [3] of 3200 ng/mL. The 50% inhibitory concentration (IC50) in [2] was determined as 15.9 nM.

As for `N#Cc1cc(-c2n[nH]c(-c3ccncc3)n2)ccn1` [TOPIROXOSTAT], in series [2], the IC50 is 5.3 nM.

For the compound `Cc1nc(-c2cc3ccc(OCC(C)C)cc3[nH]2)sc1C(=O)O`, the half-inhibitory concentration (IC50) in series [2] came to 481 nM.

`COc1ccc2[nH]c(-c3nc(C)c(C(=O)O)s3)cc2c1`: the IC50 in series [2] worked out at 792 nM.

The compound `Cc1nc(-c2cc3cc(N4CCCCC4)cc(C#N)c3[nH]2)sc1C(=O)O` returned a half-life in [1] of 2.51 h. Moreover, the highest concentration (Cmax) in series [3] worked out at 740 ng/mL. Moreover, the half-inhibitory concentration (IC50) in [2] was determined as 6.9 nM.

The compound `Cc1nc(-c2cc3cc(Oc4ccccc4)ccc3[nH]2)sc1C(=O)O` registered a half-life in series [1] of 1.94 h. In addition, the IC50 in [2] was found to be 233 nM.

On to `COc1cc([N+](=O)[O-])c2[nH]c(-c3nc(C)c(C(=O)O)s3)cc2c1`, for which the concentration at 1 h in series [4] worked out at 100 ng/mL. Besides, the half-life in [1] was found to be 0.402 h. Also, the inhibition in vivo at 10 mg/kg in the series on Rattus norvegicus stood at 4%. For the same compound, the 50% inhibitory concentration (IC50) in [2] was 7 nM.

With `Cc1nc(-c2cc3cc(NC4CCCC4)cc(C#N)c3[nH]2)sc1C(=O)O`, the half-life in series [1] turned out to be 2.96 h. In [3], this compound displayed a peak concentration (Cmax) of 300 ng/mL. In series [2], the IC50 worked out at 9.4 nM.

`Cc1nc(-c2cc3cc(Oc4ccccc4)cc(C#N)c3[nH]2)sc1C(=O)O` came in with a half-life in [1] of 3.67 h. For the same compound, the half-maximal inhibitory concentration (IC50) in series [2] came to 8.9 nM.

Consider `Oc1ncnc2[nH]ncc12` [ALLOPURINOL], for which the IC50 in series [2] was determined as 3740 nM.

For the compound `Cc1nc(-c2cc3cc(OCc4ccccc4)ccc3[nH]2)sc1C(=O)O`, in [2], the IC50 was 522 nM.

Turning to `Cc1nc(-c2cc3cc(N)cc(C#N)c3[nH]2)sc1C(=O)O`, the half-inhibitory concentration (IC50) in series [2] worked out at 31.8 nM.

On to `Cc1nc(-c2cc3cc(OC4CCCC4)cc(C#N)c3[nH]2)sc1C(=O)O`, for which, in series [1], the half-life stood at 2.07 h. The compound further had an inhibition in vivo at 10 mg/kg in the series with Rattus norvegicus of 2.3%. In [3], this compound had a Cmax of 720 ng/mL. Besides, the IC50 in [2] was found to be 5.7 nM.

With `Cc1nc(-c2cc3cc(OC(C)C)cc([N+](=O)[O-])c3[nH]2)sc1C(=O)O`, the half-life in series [5] is 3.45 h; in series [1] it was 4.13 h. Further, the AUC(0-t) in series [6] came out at 8230 ng·h/mL. In addition, the time to peak (Tmax) in series [7] was found to be 0.42 h. For the same compound, 10 mg/kg produced 43% inhibition in vivo with Rattus norvegicus. Moreover, the area under the curve AUC(0-inf) in series [8] is 13100 ng·h/mL. Besides, the peak level in series [3] (Cmax) was 4940 ng/mL. Moreover, the 50% inhibitory concentration (IC50) in series [2] came to 5.1 nM.

`Cc1nc(-c2ccc(OCC(C)C)c(C#N)c2)sc1C(=O)O` [FEBUXOSTAT] had an inhibition in vivo at 10 mg/kg in the series on Rattus norvegicus of 60%. In addition, the IC50 in [2] was found to be 3.1 nM.

For the compound `Cc1nc(-c2cc3cc(OCC(C)C)ccc3[nH]2)sc1C(=O)O`, in series [1], the half-life came out at 1.61 h. In [2], the half-inhibitory concentration (IC50) came out at 209 nM.

Turning to `Cc1nc(-c2cc3cc(Oc4ccccc4)cc(Br)c3[nH]2)sc1C(=O)O`, the half-life in series [1] amounted to 1.52 h. Moreover, the concentration for half-maximal inhibition (IC50) in series [2] worked out at 17 nM.

In [1], `Cc1nc(-c2cc3cc(Oc4ccccc4)cc(Cl)c3[nH]2)sc1C(=O)O` returned a half-life of 4.69 h. The IC50 in series [2] came to 14.3 nM.

Take `Cc1nc(-c2cc3cc(CNS(C)(=O)=O)cc([N+](=O)[O-])c3[nH]2)sc1C(=O)O`: in series [4], the concentration at 1 h is 17 ng/mL. In series [1], the half-life worked out at 14.6 h. The inhibition in vivo at 10 mg/kg in the series on Rattus norvegicus came out at 0%. Also, the half-maximal inhibitory concentration (IC50) in series [2] worked out at 3.6 nM.

In the case of `Cc1nc(-c2cc3cc(OC(C)C)cc(C#N)c3[nH]2)sc1C(=O)O`, the half-life in series [1] is 2.17 h. Besides, testing at 10 mg/kg in the series on Rattus norvegicus gave an inhibition in vivo of 19%. The compound further had a Cmax in series [3] of 3750 ng/mL. Moreover, in series [2], the half-maximal inhibitory concentration (IC50) was 6.1 nM.
